Values belong to the molecule of their own block, whether it stands above or below them. The source made the active and inactive calls. No cut-off for these calls is given here.
Assays:
[1] = Inhibition of alpha-glucosidase using para-nitrophenyl substrate
[2] = Inhibition of Aspergillus oryzae Beta-galactosidase
Method in brief: (§1)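 β-Galactosidase from Aspergillus oryzae (9.4 unit/mg solid) assayed by a modified literature method. Values are means of ≥3 determinations. NA means <20% inhibition at 400 μM. Maximum inhibition recorded at the top concentration tested (400 or 200 μM).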

[3] = Inhibition of Aspergillus oryzae Beta-galactosidase at 400 uM; method in brief: as §1
[4] = Inhibition of beta-glucosidase using salicin substrate
Method in brief: (§2)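 β-Glucosidase added to 1 mL mix of inhibitor, 5.0 mM salicin, 0.1 M NaAc-HAc pH 5.0, then reacted 10 min at 40 °C. Stopped with DNS reagent and developed 5 min in boiling water. Reducing sugar read at 540 nm against a glucose standard. Triplicates at five concentrations bracketing an estimated IC50. Maximum inhibition recorded at the top concentration tested (400 or 200 μM).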

[5] = Inhibition of alpha-glucosidase at 200 uM using para-nitrophenyl substrate
[6] = Effect on secondary structure of alpha-glucosidase assessed as alpha-helix content at 0.5 uM bt circular dichroism method
Method in brief: (§3)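 Yeast α-glucosidase secondary structure measured by far-UV CD (186-240 nm), protein 0.53-0.66 mg/mL, 0.1 cm quartz cuvette, 5 accumulations per spectrum. Spectra recorded after exposure to inhibitor and compared with enzyme alone. α-helix, β-sheet, β-turn and random fractions estimated by secondary-structure deconvolution.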

[7] = Effect on secondary structure of alpha-glucosidase assessed as alpha-helix content at 0.3 uM at circular dichroism method; method in brief: as §3
[8] = Effect on secondary structure of alpha-glucosidase assessed as beta-sheet content at 0.5 uM at circular dichroism method; method in brief: as §3
[9] = Effect on secondary structure of alpha-glucosidase assessed as beta-sheet content at 0.3 uM at circular dichroism method; method in brief: as §3
[10] = Effect on secondary structure of alpha-glucosidase assessed as beta-turn content at 0.5 uM at circular dichroism method; method in brief: as §3
[11] = Effect on secondary structure of alpha-glucosidase assessed as beta-turn content at 0.3 uM at circular dichroism method; method in brief: as §3
[12] = Effect on secondary structure of alpha-glucosidase assessed as random content at 0.5 uM at circular dichroism method; method in brief: as §3
[13] = Effect on secondary structure of alpha-glucosidase assessed as random content at 0.3 uM at circular dichroism method; method in brief: as §3
[14] = Inhibition of beta-glucosidase at 400 uM using salicin substrate; method in brief: as §2
[15] = Inhibition of beta-glucosidase at 200 uM using salicin substrate; method in brief: as §2
[16] = Inhibition of Aspergillus oryzae Beta-galactosidase at 200 uM; method in brief: as §1
[17] = Inhibition of alpha-glucosidase using para-nitrophenyl substrate by dose responsive study
[18] = Inhibition of alpha-glucosidase compound administered simultaneously with para-nitrophenyl substrate
Method in brief: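 Yeast α-glucosidase assay with PNP glycoside substrate, inhibitor and substrate added together with no preincubation.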

[19] = Slow binding inhibition of alpha-glucosidase compound administered 1 hr at 37 degC before initiation of enzyme reaction using para-nitrophenyl substrate
Method in brief: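 Yeast α-glucosidase preincubated with inhibitor at 37 °C for 1 h before the reaction is started with PNP glycoside substrate.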

[20] = Noncompetitive inhibition of alpha-glucosidase by Lineweaver-Burk plot
Method in brief: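 Yeast α-glucosidase (50 μL, 10 U/mL) preincubated with inhibitor at 37 °C for 1 h, then PNP glycoside substrate added at varying concentrations. Rate of PNP hydrolysis read at several inhibitor concentrations. Mode assigned from Lineweaver-Burk (1/rate vs 1/[substrate]) double-reciprocal plots. Ki taken from Dixon plot and averaged over the inhibitor concentrations.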

Structure (SMILES): COc1ccc2c(OC)cc(=O)oc2c1
IC50 [1]: > 100 µM

Structure (SMILES): O=c1ccc2cc(O)c(O)cc2o1
inhibition [5]: < 20%

Structure (SMILES): O=c1oc2ccccc2cc1O [3-HYDROXYCOUMARIN]
IC50 [1]: 35.3 µM | IC50 [2]: Not Active | inhibition [3]: 0% | IC50 [4]: Not Active

Structure (SMILES): O=c1cc(O)c2ccc(O)cc2o1
IC50 [1]: 38.9 µM | IC50 [2]: Not Active | inhibition [3]: 0% | Activity [6]: 37.1% | Activity [7]: 47.1% | Activity [8]: 7.4% | Activity [9]: 5.3% | Activity [10]: 21.4% | Activity [11]: 18% | Activity [12]: 34.1% | Activity [13]: 29.4% | IC50 ([4]; read-out: IC50): > 400 µM | inhibition [14]: 36.7%

Structure (SMILES): Cc1ccc2oc(=O)cc(O)c2c1
inhibition [5]: < 20%

Structure (SMILES): Cc1cc(=O)oc2cc(O)c(O)cc12 [4-METHYLESCULETIN]
IC50 [1]: 94.2 µM

Structure (SMILES): O=c1oc2cc(O)ccc2c(O)c1-c1c(O)ccc(O)c1-c1c(O)c2ccc(O)cc2oc1=O
IC50 [1]: 0.86 µM | inhibition [15]: 23% | IC50 ([2]; read-out: IC50): > 200 µM | inhibition [16]: 2% | inhibition [17]: Dose-dependent effect | IC50 [18]: 88.4 µM | inhibition [19]: Active | Ki [20]: 0.587 µM | Activity [6]: 32.7% | Activity [7]: 33.4% | Activity [8]: 30% | Activity [9]: 23.8% | Activity [10]: 9.2% | Activity [11]: 13.4% | Activity [12]: 28.1% | Activity [13]: 29.4% | IC50 ([4]; read-out: IC50): > 200 µM

Structure (SMILES): Cc1cc(=O)oc2cc(O)ccc12 [HYMECROMONE]
IC50 [1]: 56.2 µM

More lines, now with the values ahead:

IC50 [1]: 96.1 µM
Structure (SMILES): COc1ccc2c(O)cc(=O)oc2c1

IC50 [1]: 64.6 µM | IC50 ([2]; read-out: IC50): > 200 µM | inhibition [3]: 53.9% | IC50 ([4]; read-out: IC50): 45.4 µM
Structure (SMILES): Cc1cc(=O)oc2cc(O)cc(O)c12 [5,7-DIHYDROXY-4-METHYLCOUMARIN]

IC50 [1]: 50.5 µM | IC50 [2]: Not Active | inhibition [3]: 0% | IC50 ([4]; read-out: IC50): 87.6 µM
Structure (SMILES): Cc1c(O)ccc2c(O)cc(=O)oc12

inhibition [5]: < 20%
Structure (SMILES): COc1ccc2c(OC)cc(=O)oc2c1C

IC50 [1]: 12.4 µM
Structure (SMILES): O=c1c(-c2ccc(O)cc2)coc2cc(O)cc(O)c12 [GENISTEIN]

IC50 [1]: 52.7 µM
Structure (SMILES): Cc1cc(=O)oc2c(O)c(O)ccc12 [4-METHYLDAPHNETIN]

inhibition [5]: < 20%
Structure (SMILES): O=c1ccc2cc(O)ccc2o1

IC50 [1]: 35.5 µM
Structure (SMILES): OC[C@H]1NC[C@H](O)[C@@H](O)[C@@H]1O [DUVOGLUSTAT]
